Rpn11 inh – blocks the human proteasome subunit Rpn11 | O00487 | human 26S proteasome, Ub4-pepOG fluorescence polarization; 20S core pre-blocked with epoxomicin | calls only at 20 µM | actives 0.59% (n = 360,000) | AID 588493;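 active means inhibition at 20 µM, scaled to each plate's controls, above about 33%, limit read from the data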
CSN inh – blocks human CSN-mediated cullin deneddylation; Q92905; actives 0.38% (n = 360,000); inhibition, % at 12.5 µM; Purified CSN, SCF-Nedd8-OG deneddylation, fluorescence polarization;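 active means pattern-corrected inhibition above about 35%, with an unprinted fluorescence ratio check between 0.5 and 1.5, limit read from the data, passing the limit was not always enough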
Target sequence (Q92905 whole entry, looked up, one chain of several): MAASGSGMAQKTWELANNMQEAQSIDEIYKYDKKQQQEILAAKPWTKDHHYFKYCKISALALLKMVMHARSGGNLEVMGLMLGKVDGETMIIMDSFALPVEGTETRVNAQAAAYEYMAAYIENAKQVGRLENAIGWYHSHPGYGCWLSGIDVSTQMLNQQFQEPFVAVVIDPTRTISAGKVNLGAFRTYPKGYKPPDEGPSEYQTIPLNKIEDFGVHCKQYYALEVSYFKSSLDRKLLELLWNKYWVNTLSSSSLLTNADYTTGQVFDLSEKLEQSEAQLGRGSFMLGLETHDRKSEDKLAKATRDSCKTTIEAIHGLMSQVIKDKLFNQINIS
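Assay system: purified human Csn5 enzyme expressed in HEK293T cells; Input: 0.24 nM Csn5 enzyme, final concentration; Reagent: 10 nM SCFSkp2-Nedd8OG; Compound dosing: 12.5 µM single point; Times: reaction 90 min, room temperature; Technique: fluorescence polarization readout.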
HNF4A DNA FP – change in binding of human HNF4 alpha to DNA; activity change, % at 10 µM; HNF4a-FITC DNA binding, fluorescence polarization, 1 h; P41235; AID 1224865; actives 0.3% (n = 360,000); in the data active means activity change above about 30%, passing the limit was not always enough
SENP1 FRET inh – blocks the human SENP1 SUMO protease catalytic domain; Q9P0U3; recombinant SENP1 catalytic domain, CyPet-SUMO1-YPet FRET cleavage; inhibition, % at 10 µM; actives 0.21% (n = 360,000);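 active means inhibition at least 30% at 10 µM, raw YFP signal under a set limit, fluorescence ratio 0.5 to 1.5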
Target sequence (Q9P0U3 419-644 limits assumed): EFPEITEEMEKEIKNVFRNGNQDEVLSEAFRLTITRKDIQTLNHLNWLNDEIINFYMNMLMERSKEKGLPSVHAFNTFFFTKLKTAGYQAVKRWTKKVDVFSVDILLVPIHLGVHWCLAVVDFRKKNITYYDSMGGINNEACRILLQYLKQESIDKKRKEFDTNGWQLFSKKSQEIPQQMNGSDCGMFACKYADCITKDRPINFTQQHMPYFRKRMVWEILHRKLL
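Assay system – human recombinant His6-tagged SENP1 catalytic domain enzyme · Input – SENP1 enzyme, 20 pM final · Buffer or medium – Tris pH 8 buffer plus EDTA, NaCl, BME, BSA, NP40, catalase · Schedule – 50 min reaction at room temperature · Technique – FRET read of cyan and yellow fluorescence · Control set – no-enzyme wells low, DMSO-plus-enzyme wells high control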
TPT1 inh – blocks Candida albicans tRNA 2'-phosphotransferase; recombinant caTPT1, FP RNA substrate dephosphorylation; inhibition, % at 5 µM; actives 0.81% (n = 300,000); AID 1962;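 active means inhibition above the mean of all tested compounds plus 3 SD, set per screening campaign, cut at about 24% in these data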
UBC9 SUMO inh – SUMOylation inhibition | P63279 | HTRF SUMOylation assay, SAE1/SAE2 + UBC9, in vitro | inhibition, % at 35 µM | actives 0.36% (n = 290,000) | AID 2006; in the data active means inhibition above about 50%, passing the limit was not always enough
caTPT1 confirm – TPT1 (C. albicans) inhibition, confirmation | shares compounds with TPT1 inh | recombinant caTPT1, fluorescence polarization, RNase T1 coupled | inhibition, % at 5 µM | actives 74% (n = 2,400) | AID 2149;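 active means inhibition above the primary screen limit, the mean inhibition of all tested compounds plus 3 SD, cut at about 25% in these data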
RNase T1 counter – blocks Aspergillus oryzae RNase T1, a TPT1 counter-screen; RNase T1 cleavage, fluorescence polarization, 1536-well; actives 83% (n = 2,400); AID 2153; shares compounds with TPT1 inh; inhibition, % at 5 µM;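 active means inhibition above the solvent-only control well mean plus 3 SD, limit set per screening run, cut at about 23% in these data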;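 further: inhibitors block cleavage so intact labeled substrate keeps polarization high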
Target sequence (P00651 whole entry, looked up): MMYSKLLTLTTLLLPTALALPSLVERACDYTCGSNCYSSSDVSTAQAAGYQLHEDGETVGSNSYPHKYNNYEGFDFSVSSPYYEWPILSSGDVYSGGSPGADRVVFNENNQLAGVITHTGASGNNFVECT
Rpn11 inh conf – Rpn11 inhibition confirmation, single concentration | AID 602318 | purified human 26S proteasome, Ub4-pepOG fluorescence polarization; proteasome pretreated with epoxomicin | actives 29% (n = 1,900) | shares compounds with Rpn11 inh | inhibition, % at 20 µM
MMP-2 counter-1 – blocks human MMP-2, flagging nonselective RPN11 hits | recombinant MMP-2, FRET peptide cleavage fluorescence | AID 602330 | shares compounds with Rpn11 inh | actives 4% (n = 1,900) | inhibition, % at 20 µM;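 further: human MMP-2 activated beforehand with APMA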
Thrombin inh – thrombin (bovine) inhibition counter-screen; actives 13% (n = 1,900); inhibition, % at 20 µM; shares compounds with Rpn11 inh; bovine thrombin cleavage of Ub4-pepOG, fluorescence polarization;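 active means mean inhibition at least 40% at 20 µM, or signal 3 deviations below plate average, so some actives read negative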
SENP1 conf – confirmation of human SENP1 SUMO protease inhibitors; recombinant SENP1, CyPet-SUMO1-YPet FRET cleavage; actives 34% (n = 520); AID 651678; shares compounds with SENP1 FRET inh; inhibition, % at 10 µM; in the data active means inhibition mostly above about 35%, no sharp cut-off; inactive means mostly below about 32%
SENP1 kin conf – confirmation of human SENP1 SUMO protease inhibitors, kinetic; shares compounds with SENP1 FRET inh; recombinant SENP1, CyPet-SUMO1-YPet FRET kinetic cleavage; inhibition, % at 10 µM; actives 26% (n = 520); AID 651690; in the data active means inhibition mostly above about 32%, no sharp cut-off; inactive means mostly below about 29%
CSN deneddyl val – validation of inhibitors of human CSN-mediated cullin deneddylation. inhibition, % at 16.6 µM. shares compounds with CSN inh. actives 62% (n = 540). AID 720654. Csn5 deneddylation of SCF-Nedd8OG, fluorescence polarization, 90 min; in the data active means inhibition above about 50%
MMP-2 counter-2 – MMP-2 (human) inhibition, counter-screen for CSN hits; shares compounds with CSN inh; recombinant MMP-2, FRET substrate fluorescence, 60 min; actives 33% (n = 540); AID 720655; inhibition, % at 16.6 µM;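 active means corrected plate-normalized z-score of 5 or more, or -5 or less, or inhibition of 15% or more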
Thrombin counter – blocks bovine thrombin in a CSN deneddylation counter-screen; shares compounds with CSN inh; bovine thrombin cleavage of Ub4-pepOG, fluorescence polarization; inhibition, % at 16.6 µM; actives 49% (n = 540);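 active means inhibition at or above a set limit, with a fluorescence interference ratio between 0.5 and a set maximum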
HNF4a DNA conf – change in binding of human HNF4 alpha to DNA, retest; shares compounds with HNF4A DNA FP; HNF4A-FITC DNA binding, fluorescence polarization, 1 h; activity change, % at 12.5 µM; actives 99% (n = 210); AID 1224897; call rule not given here
A number is an active result; – = inactive; ? = inconclusive; · = not tested or not shown; + = active, no number. Hits are enriched below; roughly 1.8% of the tested compounds scored in any of these assays. Unless noted, no stated cut-off is given here; in the data, active means inhibition above about 40%; inactive means the rest.

SMILES	Rpn11 inh	CSN inh	HNF4A DNA FP	SENP1 FRET inh	TPT1 inh	UBC9 SUMO inh	caTPT1 confirm	RNase T1 counter	MMP-2 counter-2	Thrombin counter	others
CCc1ccc(N2C(=O)NC(=O)/C(=C\C=C\c3ccco3)C2=O)cc1	·	86	–	–	58	–	51	68	–	–	CSN deneddyl val=–
COc1ccc(N=Nc2c(O)[nH]c(=S)[nH]c2=O)cc1	·	58	80	48	60	–	55	70	·	·	SENP1 conf=43;SENP1 kin conf=–;HNF4a DNA conf=118
CC1=CC(=O)C2=C(C)C[C@H](O)[C@@H]3[C@H](OC(=O)[C@H]3C)[C@@H]12	–	–	–	–	–	·	·	·	·	·
Cc1ccccc1N1C(=O)CC(=O)NC1=O	–	–	–	–	–	–	·	·	·	·
Cc1ccc(C(O)P(=O)(Oc2ccccc2)Oc2ccccc2)cc1 (stereo not given)	–	–	–	–	–	·	·	·	·	·
O=c1[nH]c(O)c(N=Nc2ccc3c(c2)OCCO3)c(=O)[nH]1	+	–	–	39	–	–	·	·	·	·	Rpn11 inh conf=–;MMP-2 counter-1=–;Thrombin inh=–
COc1ccc(C(O)(c2ccccc2)c2ccncc2)cc1 (stereo not given)	–	–	–	–	·	·	·	·	·	·
COc1ccc2c3c([nH]c2c1)C(C)NCC3 (stereo not given)	+	–	42	–	27	–	–	–	·	·	Rpn11 inh conf=58;MMP-2 counter-1=–;Thrombin inh=48;HNF4a DNA conf=55
O=C1NC(=O)N(Cc2ccc(F)cc2)C(=O)/C1=C\C=C\c1ccco1	·	99	–	–	90	–	48	63	–	17	CSN deneddyl val=73
CCOc1ccc(CNCCc2ccc3c(c2)OCO3)cc1	–	–	–	–	–	–	·	·	·	·
O=c1[nH]c(O)c(N=Nc2ccc(S(=O)(=O)N3CCOCC3)cc2)c(=O)[nH]1	–	–	–	–	–	–	·	·	·	·
Cn1c(O)c(/C=C/C=Nc2ccccc2)c(=O)n(C)c1=S	+	75	95	–	134	–	67	74	-100	–	Rpn11 inh conf=113;MMP-2 counter-1=–;Thrombin inh=+
CCCCn1nnnc1C(CC)N1CCC2(CC1)C(=O)NCN2c1ccccc1 (stereo not given)	–	–	–	–	·	·	·	·	·	·
COC(=O)C1=C(c2ccccc2OCc2ccccc2)C[C@@H]2CC[C@H]1N2C(=O)NCCc1ccc(F)cc1	–	–	–	–	·	·	·	·	·	·
COC(=O)[C@@H]1N=C(c2ccc(OC)cc2)O[C@]12C(=O)N(C)c1ccc(Cl)cc12	·	–	–	–	·	·	·	·	·	·
O=c1[nH]c(=O)n(-c2ccc(F)cc2)c(O)c1C=Nc1ccccc1N1CCCC1	+	–	58	–	–	?	·	·	·	·	Rpn11 inh conf=–;MMP-2 counter-1=–;Thrombin inh=–
Cc1ccccc1C(=O)NC(Oc1ccccc1)C(Cl)(Cl)Cl (stereo not given)	–	–	–	–	–	–	·	·	·	·
CCOCN(C(=O)CCl)c1c(C)cccc1CC	–	–	–	–	–	·	·	·	·	·
O=C1NC(=O)N(c2ccc3c(c2)OCO3)C(=O)/C1=C\c1ccc(N2CCCCC2)o1	·	89	–	–	126	–	148	145	–	–	CSN deneddyl val=138
CCCCN1C(=O)/C(=C/c2ccc(N(C)C)cc2)C(=O)N(Cc2ccco2)C1=O	·	132	–	–	150	–	110	116	–	–	CSN deneddyl val=86
Cc1cc(C)cc(N2C(=O)NC(=O)/C(=C\C=C\c3ccco3)C2=O)c1	–	59	–	–	47	–	45	62	–	24	CSN deneddyl val=59
CCCS(=O)(=O)N1CCCC(C(=O)N2CCC3(CC2)OCCO3)C1 (stereo not given)	–	–	–	–	–	–	·	·	·	·
CN1CN(c2ccccc2)C2(CCN(CCCSc3ccccc3NC(=O)/C=C/c3ccccc3)CC2)C1=O	–	–	–	–	·	·	·	·	·	·
Cc1cccn2c(NCC3CCCO3)c(C(C)C)nc12 (stereo not given)	–	–	–	–	–	–	·	·	·	·
O=C1NC(=O)N(Cc2ccccc2Cl)C(=O)/C1=C/N1CCOCC1	·	–	37	–	40	–	47	60	·	·	HNF4a DNA conf=54
SMILES	Rpn11 inh	CSN inh	HNF4A DNA FP	SENP1 FRET inh	TPT1 inh	UBC9 SUMO inh	caTPT1 confirm	RNase T1 counter	MMP-2 counter-2	Thrombin counter	others
O=c1[nH]c(=S)n(C2CC2)c(O)c1/C=N/Nc1ccccc1	–	–	–	–	–	–	·	·	·	·
O=C(N/N=C/c1c(O)n(CCc2ccccc2)c(=O)[nH]c1=O)c1ccccc1	+	–	–	–	–	–	·	·	·	·	Rpn11 inh conf=–;MMP-2 counter-1=–;Thrombin inh=–
CC(C)CCNC(=O)c1cc(C(=O)c2cc(Br)ccc2O)cn(CCC(C)C)c1=O	+	–	–	–	–	–	·	·	·	·	Rpn11 inh conf=–;MMP-2 counter-1=–;Thrombin inh=–
CCN(CC)c1ccc(/C=C2\C(=O)NC(=O)N(Cc3ccco3)C2=O)cc1	–	54	–	–	38	–	93	112	–	–	CSN deneddyl val=85
CC(C)c1ccc(N2C(=O)NC(=O)/C(=C/C=C/c3ccco3)C2=O)cc1	·	135	66	–	102	–	70	72	–	52	CSN deneddyl val=–
COc1ccc2[nH]c3c(c2c1)CCNC3C (stereo not given)	–	–	–	–	–	–	·	·	·	·

Assay outcomes deposited in PubChem BioAssay by several laboratories.
